Source: ChEMBL document CHEMBL1124462, “Synthesis, DNA binding, and biological evaluation of synthetic precursors and novel analogues of netropsin” (J Med Chem, 1989)
In brackets after ≈: the same amount, converted by molar mass.

Tests used:
[1] = tested on: Raji; test: Dose required to inhibit Human B-Lymphoblast (Raji) cell proliferation by 50%; type: functional; conditions: read-out: CD50 (the source's name)
[2] = tested on: Nucleic Acid; test: Ratio of association constant of poly (dA-dT) and poly (dG-dC); type: nucleic-acid assay
Procedure, shortened: (§1)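 Kapp for poly(dA-dT) and for poly(dG-dC) is each determined by ethidium bromide competition in 0.01 M cacodylate, pH 7.0, 25 °C, with 1.26 μM ethidium and 1 μM polynucleotide. IC50 comes from a fitted competition sigmoid and is converted to Kapp assuming a four-base-pair binding size. The ratio is taken between the two polynucleotides.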

[3] = tested on: Human alphaherpesvirus 2; test: Minimum inhibitory concentration required to reduce herpes simplex virus-2(G) induced cytopathogenicity by 50% in primary rabbit kidney cells (PRK); type: functional
Procedure, shortened: (§2)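 Cell cultures (PRK, HeLa or Vero B) are infected at 100 × CCID50. Cytopathogenicity is recorded once it reaches completion in the untreated virus-infected controls. The minimum inhibitory concentration is given in μg/mL.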

[4] = Dose required to inhibit Human T-Lymphoblast (Molt/4F) cell proliferation by 50%; type: functional; conditions: read-out: CD50 (the source's name)
[5] = tested on: HeLa; test: Minimum inhibitory concentration required to reduce polio virus -1 induced cytopathogenicity by 50% in HeLa cells; type: functional; conditions: Homo sapiens
[6] = tested on: Vero; test: Minimum inhibitory concentration required to reduce parainfluenza virus-3 induced cytopathogenicity by 50% in african green monkey (VeroB) cells; type: functional, Human respirovirus 3; conditions: Chlorocebus sabaeus; procedure, shortened: as §2
[7] = tested on: Nucleic Acid; test: Association constant against polynucleotide poly (dG-dC); type: nucleic-acid assay
Procedure, shortened: (§3)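 Competition with ethidium bromide binding at 25 °C in 0.01 M cacodylate buffer, pH 7.0, with 1.26 μM ethidium bromide and 1 μM polynucleotide. Bound ethidium is estimated from its fluorescence increase (V = 34 for poly(dA-dT), 25 for poly(dG-dC)). IC50 for 50% ethidium displacement comes from a fitted competition sigmoid. Kapp is calculated from IC50 assuming a binding size of four base pairs.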

[8] = tested on: Nucleic Acid; test: Association constant against the polynucleotide poly (dA-dT).; type: nucleic-acid assay; procedure, shortened: as §3
[9] = tested on: HeLa; test: Minimum cytotoxic concentration required to cause a microscopically detectable alteration of normal cell morphology and show antiviral activity in HeLa cells; type: functional; conditions: Homo sapiens
Procedure, shortened: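 HeLa cell cultures exposed to compound for the same duration as the antiviral assay, then examined microscopically. The minimum cytotoxic concentration is the lowest level causing detectable alteration of normal cell morphology. Values are in μg/mL.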

[10] = tested on: Vero; test: Minimum cytotoxic concentration required to cause a microscopically detectable alteration of normal cell morphology and show antiviral activity in african green monkey (Vero B) cells; type: functional; conditions: Chlorocebus sabaeus
[11] = tested on: Human alphaherpesvirus 1; test: Minimum inhibitory concentration required to reduce herpes simplex virus-1 (KOS) induced cytopathogenicity by 50% in primary rabbit kidney cells(PRK); type: functional; procedure, shortened: as §2
[12] = tested on: Vesicular stomatitis virus; test: (§4) Minimum inhibitory concentration required to reduce vesicular stomatitis virus induced cytopathogenicity by 50% in primary rabbit kidney cells (PRK); type: functional
[13] = organism: Oryctolagus cuniculus; test: Minimum cytotoxic concentration required to cause a microscopically detectable alteration of normal cell morphology and show antiviral activity in primary rabbit kidney (PRK) cells; type: functional
[14] = tested on: Sindbis virus; test: Minimum inhibitory concentration required to reduce Sindbis virus induced cytopathogenicity by 50% in african green monkey (VeroB) cells; type: functional; procedure, shortened: as §2
[15] = tested on: Mammalian orthoreovirus 1; test: Minimum inhibitory concentration required to reduce reovirus-1 induced cytopathogenicity by 50% in african green monkey (VeroB)cells; type: functional; procedure, shortened: as §2
[16] = tested on: FM3A; test: In vitro inhibition of FM3A (murine mammary carcinoma) cell proliferation.; type: functional; conditions: Mus musculus, read-out: CD50 (the source's name)
[17] = tested on: L1210; test: Dose required to inhibit Murine leukemia (L1210) cell proliferation by 50%; type: functional; conditions: Mus musculus, read-out: CD50 (the source's name)
[18] = tested on: Vero; test: Minimum inhibitory concentration required to reduce Coxsackie virus B4 induced cytopathogenicity by 50% in african green monkey (VeroB) cells; type: functional, Coxsackievirus B4; conditions: Chlorocebus sabaeus; procedure, shortened: as §2
[19] = tested on: HeLa; test: Minimum inhibitory concentration required to reduce Coxsackie virus B4 induced cytopathogenicity by 50% in HeLa cells; type: functional; conditions: Homo sapiens; procedure, shortened: as §2
[20] = tested on: Semliki Forest virus; test: Minimum inhibitory concentration required to reduce semliki forest virus induced cytopathogenicity by 50% in african green monkey (VeroB) cells; type: functional; procedure, shortened: as §2
[21] = tested on: Nucleic Acid; test: Ratio of association constant of poly(dA-dT) and poly(dG-dC); type: nucleic-acid assay; procedure, shortened: as §1
[22] = tested on: Nucleic Acid; test: Association constant against the polynucleotide poly(dA-dT); type: nucleic-acid assay; procedure, shortened: as §3
[23] = tested on: HeLa; test: Minimum inhibitory concentration required to reduce vesicular stomatitis virus induced cytopathogenicity by 50% in HeLa cells; type: functional; conditions: Homo sapiens
[24] = Minimum inhibitory concentration required to reduce herpes simplex virus-2 (G)induced cytopathogenicity by 50% in primary rabbit kidney cells (PRK); type: functional; conditions: Oryctolagus cuniculus
[25] = as §4; type: functional; conditions: Oryctolagus cuniculus
[26] = Minimum inhibitory concentration required to reduce herpes simplex virus-1 (KOS)induced cytopathogenicity by 50% in primary rabbit kidney cells (PRK); type: functional; conditions: Oryctolagus cuniculus

| SMILES | CC50 [1] [µg/mL] | MIC [3] [µg/mL] | CC50 [4] [µg/mL] | MIC [5] [µg/mL] | MIC [6] [µg/mL] | K app [7] [M⁻¹] | MCC [9] [µg/mL] | MCC [10] [µg/mL] | MIC [11] [µg/mL] | MIC [12] [µg/mL] | MCC [13] [µg/mL] | MIC [14] [µg/mL] | MIC [15] [µg/mL] | CC50 [16] [µg/mL] | CC50 [17] [µg/mL] | MIC [18] [µg/mL] | MIC [19] [µg/mL] | MIC [20] [µg/mL] | MIC [23] [µg/mL] | further results |
| --- | --- | --- | --- | --- | --- | --- | --- | --- | --- | --- | --- | --- | --- | --- | --- | --- | --- | --- | --- | --- |
| CC(NC(=O)c1cc(NC(=O)c2cc([N+](=O)[O-])cn2C)cn1C)C(=O)OC(C)(C)C (stereo not drawn) | 33.8 (≈ 80.6 µM) | > 40 | 26.6 (≈ 63.4 µM) | > 40 | 20 (≈ 47.7 µM) | 400 | > 100 | > 100 | > 40 | > 40 | >100 | > 40 | > 40 | 27.7 (≈ 66 µM) | 37.8 (≈ 90.1 µM) | 20 (≈ 47.7 µM) | > 100 | > 40 | – | Ratio [2]: 0.5; K app [8]: 200 M⁻¹ |
| Cn1cc([N+](=O)[O-])cc1C(=O)NCCCNCCCCN | > 200 | > 200 | > 200 | – | > 200 | 420000 | > 400 | > 400 | > 200 | > 400 | >400 | > 400 | > 100 | > 200 | > 200 | > 200 | > 400 | > 400 | – | Ratio [21]: 2.38; K app [22]: 1e+06 M⁻¹ |
| Nc1ncnc2c1ncn2C[C@H](O)CO [(S)-DHPA] | – | > 400 | – | – | 7 (≈ 33.5 µM) | – | > 400 | > 400 | > 400 | 70 (≈ 335 µM) | >400 | > 400 | 20 (≈ 95.6 µM) | – | – | 200 (≈ 956 µM) | > 400 | > 400 | 20 (≈ 95.6 µM) | – |
| C[C@H](NC(=O)c1cc(NC(=O)c2cc([N+](=O)[O-])cn2C)cn1C)C(=O)N[C@@H](C)C(=O)N[C@@H](C)C(=O)OC(C)(C)C | > 100 | > 200 | > 100 | > 400 | > 400 | 750 | > 400 | > 400 | > 100 | > 100 | >400 | > 200 | > 200 | > 100 | > 100 | > 200 | > 200 | > 200 | – | Ratio [21]: < 0.13; K app [22]: < 100 M⁻¹ |
| Cn1cc([N+](=O)[O-])cc1C(=O)NCCC#N | > 50 | > 200 | > 50 | > 400 | > 400 | < 100 | > 400 | > 400 | > 400 | > 400 | >400 | > 100 | > 200 | – | > 50 | > 100 | 150 (≈ 675 µM) | > 100 | > 400 | K app [8]: < 100 M⁻¹ |
| Nc1ncnc2c1ccn2[C@@H]1O[C@H](CO)[C@@H](O)[C@H]1O [TUBERCIDIN] | – | – | – | 0.07 (≈ 0.263 µM) | 0.07 (≈ 0.263 µM) | – | > 0.4 | > 0.4 | – | – | >0.4 | 0.1 (≈ 0.376 µM) | 0.07 (≈ 0.263 µM) | – | – | 0.07 (≈ 0.263 µM) | 0.07 (≈ 0.263 µM) | > 0.4 | 0.07 (≈ 0.263 µM) | MIC [24]: > 0.1 µg/mL; MIC [25]: 0.2 µg/mL (≈ 0.751 µM); MIC [26]: > 0.1 µg/mL |
| Nc1nccc2c1ncn2[C@@H]1C[C@H](CO)[C@@H](O)[C@H]1O [3-DEAZAARISTEROMYCIN A] | – | – | – | – | 0.4 (≈ 1.51 µM) | – | > 400 | > 400 | – | – | >400 | > 400 | 0.2 (≈ 0.757 µM) | – | – | 70 (≈ 265 µM) | > 400 | > 400 | 2 (≈ 7.57 µM) | MIC [24]: > 400 µg/mL; MIC [25]: 2 µg/mL (≈ 7.57 µM); MIC [26]: > 400 µg/mL |
